Data: ChEMBL document CHEMBL1123186, “Enzymatic phosphorylation of the antiherpetic agent 9-[(2,3-dihydroxy-1-propoxy)methyl]guanine” (1986)
In brackets after ≈: the same amount, converted by molar mass.

How the values were obtained:
Format in all cases: functional
[1] = test system: MRC5; assay: Compound was tested for 50% inhibition of HSV-1 induced cytopathic effect in MRC-5 cells; Not active; conditions: Homo sapiens, read-out: ED50 (the source's name)
[2] = test system: Human alphaherpesvirus 1; assay: Phosphorylation by HSV-1 thymidine kinase
Method in brief: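 Affinity-purified HSV1 TK (1 unit) from infected HeLa cells, 37 °C for 1 h, with 40 µg nucleoside in 50% Me2SO. Buffer: 50 mM Tris pH 7.5, 5 mM MgCl2, 5 mM ATP, 2 mM DTT, 2.5 mM NaF, 15 mM phosphocreatine, creatine kinase and BSA. Nucleoside and phosphates separated by anion-exchange HPLC (KH2PO4 gradient, pH 3.0) and quantified from peak areas.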

[3] = test system: MRC5; assay: Compound was tested for 50% inhibition of HSV-1 induced cytopathic effect in MRC-5 cells; conditions: Homo sapiens, read-out: ED50 (the source's name)
[4] = test system: Human alphaherpesvirus 1; assay: Compound was tested for the inhibition of HSV-1 polymerase; design: concentration or dose not given beside the values
Method in brief: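 Analog first phosphorylated 3 h at 37 °C with HSV1 TK, GMP kinase, creatine kinase/phosphocreatine, 5 mM ATP and HSV1-infected HeLa crude extract; 20 µL aliquots added to 100 µL polymerase mix with 50 mM Tris pH 8, 5 mM MgCl2, activated salmon sperm DNA, 0.05 mM each dNTP ([3H]dTTP), 0.1 M (NH4)2SO4, and infected-HeLa extract or purified HSV1 polymerase; 1 h 37 °C; TCA-precipitable counts.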

[5] = target: T1, DNA polymerase alpha catalytic subunit (Homo sapiens) (UniProt P09884); assay: Compound was tested for the inhibition of HeLa DNA polymerase; conditions: concentration not given here
T1 sequence (whole entry): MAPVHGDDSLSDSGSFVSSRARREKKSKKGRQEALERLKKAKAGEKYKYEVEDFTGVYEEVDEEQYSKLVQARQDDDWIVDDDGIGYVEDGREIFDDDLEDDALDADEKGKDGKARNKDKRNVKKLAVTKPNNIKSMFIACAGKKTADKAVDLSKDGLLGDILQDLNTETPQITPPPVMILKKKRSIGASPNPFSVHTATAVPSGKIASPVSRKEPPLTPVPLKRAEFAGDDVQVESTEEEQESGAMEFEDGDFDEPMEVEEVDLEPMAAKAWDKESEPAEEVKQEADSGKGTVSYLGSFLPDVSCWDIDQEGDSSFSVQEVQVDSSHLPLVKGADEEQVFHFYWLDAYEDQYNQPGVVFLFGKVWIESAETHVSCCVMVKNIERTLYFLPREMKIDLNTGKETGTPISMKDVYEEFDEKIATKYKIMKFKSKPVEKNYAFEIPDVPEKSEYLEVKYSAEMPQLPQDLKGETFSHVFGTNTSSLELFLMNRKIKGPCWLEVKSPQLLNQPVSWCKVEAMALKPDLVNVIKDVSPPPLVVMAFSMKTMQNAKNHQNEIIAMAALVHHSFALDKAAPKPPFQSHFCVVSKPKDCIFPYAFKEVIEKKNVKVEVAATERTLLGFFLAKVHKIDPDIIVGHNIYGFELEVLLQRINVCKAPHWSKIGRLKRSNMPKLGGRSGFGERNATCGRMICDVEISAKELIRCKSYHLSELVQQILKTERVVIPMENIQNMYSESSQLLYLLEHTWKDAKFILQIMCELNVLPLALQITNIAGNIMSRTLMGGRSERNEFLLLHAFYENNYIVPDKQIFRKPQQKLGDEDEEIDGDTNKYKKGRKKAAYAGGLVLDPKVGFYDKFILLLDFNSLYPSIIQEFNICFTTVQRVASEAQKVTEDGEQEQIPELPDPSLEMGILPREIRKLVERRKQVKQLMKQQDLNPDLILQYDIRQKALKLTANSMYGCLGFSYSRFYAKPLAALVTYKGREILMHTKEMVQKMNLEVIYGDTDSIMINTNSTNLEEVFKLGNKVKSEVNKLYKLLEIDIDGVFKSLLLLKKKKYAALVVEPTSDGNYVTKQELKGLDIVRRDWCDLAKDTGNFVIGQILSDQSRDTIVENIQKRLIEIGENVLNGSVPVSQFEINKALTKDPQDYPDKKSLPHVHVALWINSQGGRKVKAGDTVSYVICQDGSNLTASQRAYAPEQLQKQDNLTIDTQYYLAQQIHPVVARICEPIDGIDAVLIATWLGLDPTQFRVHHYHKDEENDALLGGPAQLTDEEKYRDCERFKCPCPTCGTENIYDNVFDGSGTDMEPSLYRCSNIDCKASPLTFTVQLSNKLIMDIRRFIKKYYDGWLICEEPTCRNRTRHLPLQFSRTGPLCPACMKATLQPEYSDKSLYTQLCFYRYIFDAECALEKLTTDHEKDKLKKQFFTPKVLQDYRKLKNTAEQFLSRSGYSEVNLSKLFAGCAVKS
Method in brief: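 Cellular polymerase taken from crude HSV1-infected HeLa extract, assayed without (NH4)2SO4. Inhibitor came as 20 µL of a 3-h, 37 °C enzymatic phosphorylation mixture, in 50 mM Tris pH 8 with 5 mM MgCl2, activated salmon sperm DNA and 0.05 mM each dNTP ([3H]dTTP). Incubation 1 h at 37 °C, then TCA-insoluble radioactivity counted.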

[6] = test system: MRC5; assay: Compound was tested for 50% inhibition of HSV-1 induced cytopathic effect in MRC-5 cells; 3-6; conditions: Homo sapiens, read-out: ED50 (the source's name)

`Nc1nc(O)c2ncn(COCC(O)CF)c2n1` (centres undefined) was tested, and the EC50 [1] was > 100 µg/mL and the Phosphorylation [2] was 4%.
`Nc1nc(O)c2ncn(COCC(F)CO)c2n1` (centres undefined) gave an EC50 [3] of 25 µg/mL (≈ 97.2 µM) and a Phosphorylation [2] of 42%.
`Nc1nc2c(ncn2COC(CO)CO)c(=O)[nH]1` [GANCICLOVIR] was tested, and the Inhibition [4] was 60% and the inhibition [5] was 17%.
`Nc1nc(O)c2ncn(COCC(O)CO)c2n1` (single isomer, unassigned; form 1) [listing 1 of 2 here] gave an inhibition [5] of 10%.
Molecule `Nc1nc(O)c2ncn(COCCCO)c2n1` has an EC50 [3] of 50 µg/mL (≈ 209 µM) and a Phosphorylation [2] of 88%.
`CC(O)COCn1cnc2c(O)nc(N)nc21` (centres undefined) gave an EC50 [3] of 100 µg/mL (≈ 418 µM) and a Phosphorylation [2] of 5%.
In the case of `Nc1nc(O)c2ncn(COCC(O)CO)c2n1` (single isomer, unassigned; form 2), the Inhibition [4] is reported as 14%.
For `Nc1nc(O)c2ncn(COCC(O)CO)c2n1` (centres undefined) [listing 1 of 2 here], the inhibition [5] was 6%.
Molecule `Nc1nc2c(ncn2COCCO)c(=O)[nH]1` [ACYCLOVIR] has an Inhibition [4] of 86% and an inhibition [5] of 37%.
With `Nc1nc(O)c2ncn(COCC(O)CO)c2n1` (centres undefined) [listing 2 of 2 here] the Inhibition [4] was 36%, the Phosphorylation [2] was 59% and the EC50 [6] was 3 µg/mL (≈ 11.8 µM).
Molecule `Nc1nc(O)c2ncn(COCC(O)CO)c2n1` (single isomer, unassigned; form 1) [listing 2 of 2 here] has an Inhibition [4] of 54%.
